Data reported in ChEMBL document CHEMBL1811868, “Structure-activity relationship of 2-hydroxy-2-aryl-2,3-dihydro-imidazo[1,2-a]pyrimidinium salts and 2N-substituted 4(5)-aryl-2-amino-1H-imidazoles as inhibitors of biofilm formation by Salmonella Typhimurium and Pseudomonas aeruginosa” (Bioorg Med Chem, 2011).
The source made the active and inactive calls. How the calls were made is not given here.

Tests used:
Pseudomonas aeruginosa [1] = assay: Antimicrobial activity against Pseudomonas aeruginosa PA14 assessed as inhibition of biofilm formation after 24 hrs by spectrophotometry; type: functional, organism-based; details: PA14, 24 h
How it was run: (§1)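 Static peg-lid biofilm prevention assay. Twofold serial dilutions in TSB diluted 1/20, 2–3 repeats per compound. Overnight S. Typhimurium ATCC14028 (LB-grown) or P. aeruginosa PA14 (TSB-grown) cultures were diluted 1:100, giving ~10^6 cells/well, then incubated 24 h at 25 °C without shaking. Pegs were PBS-washed, stained 30 min with 0.1% crystal violet, extracted with 30% acetic acid and read at OD570. IC50 was fitted from the concentration gradient.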

Salmonella typhimurium [2] = assay: Antimicrobial activity against Salmonella Typhimurium ATCC 14028 assessed as inhibition of biofilm formation after 24 hrs by spectrophotometry; type: functional, organism-based, Salmonella enterica subsp. enterica serovar Typhimurium; details: for IC50: Salmonella enterica, ATCC 14028, 24 h; how it was run: as §1
Pseudomonas aeruginosa [3] = assay: Antimicrobial activity against Pseudomonas aeruginosa PA14 assessed as inhibition of planktonic cell growth at IC50 after 24 hrs by […]; type: functional, organism-based
How it was run: (§2)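 Planktonic growth was followed by Bioscreen growth curves, not by crystal violet. Overnight cultures were diluted 1:200 in TSB 1/20 and received compound serially diluted in DMSO or EtOH, in triplicate, with solvent controls. Plates were shaken at 25 °C for at least 24 h, reading A600 every 15 min.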

Salmonella typhimurium [4] = assay: Antimicrobial activity against Salmonella Typhimurium ATCC 14028 assessed as inhibition of planktonic cell growth at IC50 after 24 hrs by […]; type: functional, organism-based; details: Salmonella enterica subsp. enterica serovar Typhimurium; how it was run: as §2

CCCCCCCCCCCCCCN1c2nccc[n+]2C[C@@]1(O)c1ccc(Cl)cc1
IC50 (Pseudomonas aeruginosa [1]): > 800 µM
IC50 (Salmonella typhimurium [2]): > 800 µM

CCCCCCCCN1c2nccc[n+]2C[C@@]1(O)c1ccc(SC)cc1
IC50 (Pseudomonas aeruginosa [1]): 36.5 µM
IC50 (Salmonella typhimurium [2]): 13.2 µM

COc1ccc(CNc2ncc(-c3ccc([N+](=O)[O-])cc3)[nH]2)cc1
IC50 (Pseudomonas aeruginosa [1]): > 800 µM
IC50 (Salmonella typhimurium [2]): > 800 µM

CCCCCCCCN1c2nccc[n+]2C[C@@]1(O)c1ccc(Cl)cc1
growth inhibition (GI) (Pseudomonas aeruginosa [3]): Active
IC50 (Pseudomonas aeruginosa [1]): 15.7 µM
IC50 (Salmonella typhimurium [2]): 7 µM
growth inhibition (GI) (Salmonella typhimurium [4]): Active

CCCCCCCCCCN1c2nccc[n+]2C[C@@]1(O)c1ccc(F)cc1
IC50 (Salmonella typhimurium [2]): 20 µM

CCCCCCCCN1c2nccc[n+]2C[C@@]1(O)c1cccc2ccccc12
IC50 (Pseudomonas aeruginosa [1]): 15.1 µM
IC50 (Salmonella typhimurium [2]): 14.7 µM

CCCCCCCCCNc1ncc(-c2ccc(Cl)cc2)[nH]1
IC50 (Salmonella typhimurium [2]): > 800 µM

CN1c2nccc[n+]2C[C@@]1(O)c1cccc([N+](=O)[O-])c1
IC50 (Salmonella typhimurium [2]): 564 µM

Fc1ccc(-c2cnc(NCc3ccc4c(c3)OCO4)[nH]2)cc1
IC50 (Pseudomonas aeruginosa [1]): 456 µM
IC50 (Salmonella typhimurium [2]): 66.6 µM
growth inhibition (GI) (Salmonella typhimurium [4]): inactive

CCCCCCCCNc1ncc(-c2ccc(Br)cc2)[nH]1
IC50 (Pseudomonas aeruginosa [1]): > 800 µM
IC50 (Salmonella typhimurium [2]): 1.9 µM

O[C@@]1(c2ccccc2)C[n+]2cccnc2N1Cc1ccccc1
IC50 (Salmonella typhimurium [2]): 212 µM

CCCCCCCCNc1ncc(-c2ccc(Cl)cc2)[nH]1
IC50 (Pseudomonas aeruginosa [1]): 1.6 µM
IC50 (Salmonella typhimurium [2]): > 400 µM

O[C@@]1(c2ccccc2)C[n+]2cccnc2N1C1CCC1
IC50 (Pseudomonas aeruginosa [1]): > 400 µM
IC50 (Salmonella typhimurium [2]): 493 µM

CNc1ncc(-c2ccc(O)cc2)[nH]1
IC50 (Salmonella typhimurium [2]): 160 µM

CCCCCCCCCN1c2nccc[n+]2C[C@@]1(O)c1ccccc1
growth inhibition (GI) (Pseudomonas aeruginosa [3]): Active
IC50 (Pseudomonas aeruginosa [1]): 26.8 µM
IC50 (Salmonella typhimurium [2]): 8.3 µM
growth inhibition (GI) (Salmonella typhimurium [4]): Active

CC(C)Nc1ncc(-c2ccccc2)[nH]1
IC50 (Pseudomonas aeruginosa [1]): 261 µM
IC50 (Salmonella typhimurium [2]): > 800 µM

O=[N+]([O-])c1ccc([C@]2(O)C[n+]3cccnc3N2C23CC4CC(CC(C4)C2)C3)cc1
IC50 (Pseudomonas aeruginosa [1]): 14.4 µM
IC50 (Salmonella typhimurium [2]): 8.8 µM

CNc1ncc(-c2ccc(F)c(F)c2)[nH]1
IC50 (Salmonella typhimurium [2]): 602 µM

CCCCNc1ncc(-c2ccc([N+](=O)[O-])cc2)[nH]1
IC50 (Pseudomonas aeruginosa [1]): > 800 µM
IC50 (Salmonella typhimurium [2]): 702 µM

CCCCCCCCN1c2nccc[n+]2C[C@@]1(O)c1ccc(-c2ccc([N+](=O)[O-])cc2)cc1
IC50 (Pseudomonas aeruginosa [1]): 215 µM
IC50 (Salmonella typhimurium [2]): 31 µM

CCCCCCCCCCN1c2nccc[n+]2C[C@@]1(O)c1ccccc1
growth inhibition (GI) (Pseudomonas aeruginosa [3]): Active
IC50 (Pseudomonas aeruginosa [1]): 29.9 µM
IC50 (Salmonella typhimurium [2]): 15 µM
growth inhibition (GI) (Salmonella typhimurium [4]): Active

c1ccc2c(-c3cnc(NCc4ccc5c(c4)OCO5)[nH]3)cccc2c1
IC50 (Pseudomonas aeruginosa [1]): 10.5 µM

CCCCCN1c2nccc[n+]2C[C@@]1(O)c1ccccc1
IC50 (Pseudomonas aeruginosa [1]): 565 µM
IC50 (Salmonella typhimurium [2]): 278 µM

CCCCCCN1c2nccc[n+]2C[C@@]1(O)c1ccc(Cl)cc1
IC50 (Pseudomonas aeruginosa [1]): 79.8 µM
IC50 (Salmonella typhimurium [2]): 13.7 µM

CCCCN1c2nccc[n+]2C[C@@]1(O)c1ccc(Br)cc1
IC50 (Salmonella typhimurium [2]): 90.1 µM

CCCCCCCN1c2nccc[n+]2C[C@@]1(O)c1ccccc1
growth inhibition (GI) (Pseudomonas aeruginosa [3]): Active
IC50 (Pseudomonas aeruginosa [1]): 25.5 µM
IC50 (Salmonella typhimurium [2]): 23.4 µM
growth inhibition (GI) (Salmonella typhimurium [4]): Active

CC(C)N1c2nccc[n+]2C[C@@]1(O)c1ccccc1
IC50 (Pseudomonas aeruginosa [1]): > 400 µM
IC50 (Salmonella typhimurium [2]): 540 µM

CCCCN1c2nccc[n+]2C[C@@]1(O)c1ccc(OC)cc1
IC50 (Salmonella typhimurium [2]): 314 µM

CCCCCCCCN1c2nccc[n+]2C[C@@]1(O)c1ccc(-c2ccc(-c3ccccc3)cc2)cc1
IC50 (Pseudomonas aeruginosa [1]): 336 µM
IC50 (Salmonella typhimurium [2]): 52.8 µM

CCCCCCCCNc1ncc(-c2ccc(Cl)c(Cl)c2)[nH]1
IC50 (Pseudomonas aeruginosa [1]): > 800 µM
inhibition (INH) (Salmonella typhimurium [2]): 50%
IC50 (Salmonella typhimurium [2]): 118 µM

CCCCCCCCCCN1c2nccc[n+]2C[C@@]1(O)c1ccc(OC)cc1
IC50 (Salmonella typhimurium [2]): 18.6 µM
growth inhibition (GI) (Salmonella typhimurium [4]): Active

O=[N+]([O-])c1ccc([C@]2(O)C[n+]3cccnc3N2Cc2ccccc2)cc1
IC50 (Salmonella typhimurium [2]): 174 µM

CC(C)CN1c2nccc[n+]2C[C@@]1(O)c1ccccc1
IC50 (Pseudomonas aeruginosa [1]): 289 µM
IC50 (Salmonella typhimurium [2]): 131 µM

CCCCCCN1c2nccc[n+]2C[C@@]1(O)c1ccccc1
IC50 (Pseudomonas aeruginosa [1]): 406 µM
IC50 (Salmonella typhimurium [2]): 102 µM

CCCCCCCCNc1ncc(-c2ccc(OC)cc2)[nH]1
IC50 (Pseudomonas aeruginosa [1]): > 800 µM
inhibition (INH) (Salmonella typhimurium [2]): 50%
IC50 (Salmonella typhimurium [2]): 400 µM

O=[N+]([O-])c1ccc([C@]2(O)C[n+]3cccnc3N2C2CC2)cc1
IC50 (Pseudomonas aeruginosa [1]): 20.4 µM
IC50 (Salmonella typhimurium [2]): 125 µM

CCCCCCNc1ncc(-c2ccc(F)cc2)[nH]1
IC50 (Pseudomonas aeruginosa [1]): 12.5 µM
IC50 (Salmonella typhimurium [2]): > 400 µM

CC(C)(C)N1c2nccc[n+]2C[C@@]1(O)c1ccc([N+](=O)[O-])cc1
IC50 (Pseudomonas aeruginosa [1]): 41.5 µM
IC50 (Salmonella typhimurium [2]): 211 µM

CCCCCCCCCCCCCN1c2nccc[n+]2C[C@@]1(O)c1ccc(Cl)cc1
IC50 (Pseudomonas aeruginosa [1]): > 800 µM
IC50 (Salmonella typhimurium [2]): 316 µM

CCCCN1c2nccc[n+]2C[C@@]1(O)c1ccccc1
IC50 (Pseudomonas aeruginosa [1]): > 400 µM
IC50 (Salmonella typhimurium [2]): 410 µM

CCCCCCCCN1c2nccc[n+]2C[C@@]1(O)c1ccc(F)cc1
IC50 (Salmonella typhimurium [2]): 7.6 µM

CCCCCCCCNc1ncc(-c2ccc(F)cc2)[nH]1
IC50 (Pseudomonas aeruginosa [1]): 3.1 µM
IC50 (Salmonella typhimurium [2]): > 400 µM

CCCCN1c2nccc[n+]2C[C@@]1(O)c1ccc([N+](=O)[O-])cc1
IC50 (Pseudomonas aeruginosa [1]): 145 µM
IC50 (Salmonella typhimurium [2]): 293 µM

CCCCCCCCCCCCN1c2nccc[n+]2C[C@@]1(O)c1ccc(Cl)cc1
IC50 (Pseudomonas aeruginosa [1]): > 800 µM
IC50 (Salmonella typhimurium [2]): 122 µM

Clc1ccc(-c2cnc(NC3CCCCC3)[nH]2)cc1
IC50 (Pseudomonas aeruginosa [1]): 25 µM
IC50 (Salmonella typhimurium [2]): > 800 µM

COc1cccc(CNc2ncc(-c3ccc(-c4ccc(-c5ccccc5)cc4)cc3)[nH]2)c1
IC50 (Pseudomonas aeruginosa [1]): > 800 µM
IC50 (Salmonella typhimurium [2]): > 800 µM

CN1c2nccc[n+]2C[C@@]1(O)c1ccccc1
IC50 (Pseudomonas aeruginosa [1]): > 400 µM
IC50 (Salmonella typhimurium [2]): > 800 µM

COc1ccc(CN2c3nccc[n+]3C[C@@]2(O)c2ccc(Br)cc2)cc1
IC50 (Salmonella typhimurium [2]): 110 µM

CC(C)CN1c2nccc[n+]2C[C@@]1(O)c1ccc([N+](=O)[O-])cc1
IC50 (Pseudomonas aeruginosa [1]): 192 µM
IC50 (Salmonella typhimurium [2]): 322 µM

O[C@@]1(c2ccc(Cl)cc2)C[n+]2cccnc2N1C1CCC1
IC50 (Pseudomonas aeruginosa [1]): 372 µM
IC50 (Salmonella typhimurium [2]): 121 µM

CCCCCCCN1c2nccc[n+]2C[C@@]1(O)c1ccc(Cl)cc1
IC50 (Pseudomonas aeruginosa [1]): 36.9 µM
IC50 (Salmonella typhimurium [2]): 6.7 µM

CCN1c2nccc[n+]2C[C@@]1(O)c1ccc([N+](=O)[O-])cc1
IC50 (Pseudomonas aeruginosa [1]): > 800 µM
IC50 (Salmonella typhimurium [2]): 579 µM

CC(C)N1c2nccc[n+]2C[C@@]1(O)c1ccc([N+](=O)[O-])cc1
IC50 (Pseudomonas aeruginosa [1]): 192 µM
IC50 (Salmonella typhimurium [2]): 466 µM

CCCCCCCCCCN1c2nccc[n+]2C[C@@]1(O)c1ccc(Cl)c(Cl)c1
IC50 (Salmonella typhimurium [2]): 32.4 µM

O[C@@]1(c2ccc(Cl)cc2)C[n+]2cccnc2N1C1CC1
IC50 (Pseudomonas aeruginosa [1]): 179 µM
IC50 (Salmonella typhimurium [2]): 82.7 µM

CCNc1ncc(-c2ccc([N+](=O)[O-])cc2)[nH]1
IC50 (Pseudomonas aeruginosa [1]): 104 µM
IC50 (Salmonella typhimurium [2]): 171 µM

CN1c2nccc[n+]2C[C@@]1(O)c1ccc([N+](=O)[O-])cc1
IC50 (Pseudomonas aeruginosa [1]): > 400 µM
IC50 (Salmonella typhimurium [2]): 698 µM

CCCCCCCCNc1ncc(-c2cccc3ccccc23)[nH]1
IC50 (Pseudomonas aeruginosa [1]): > 800 µM
inhibition (INH) (Salmonella typhimurium [2]): 50%
IC50 (Salmonella typhimurium [2]): 238 µM

CN1c2nccc[n+]2C[C@@]1(O)c1ccc(F)cc1
IC50 (Salmonella typhimurium [2]): 1820 µM

O[C@@]1(c2ccc3c(c2)OCO3)C[n+]2cccnc2N1Cc1ccc2c(c1)OCO2
IC50 (Salmonella typhimurium [2]): 53.7 µM
growth inhibition (GI) (Salmonella typhimurium [4]): inactive

CCCCN1c2nccc[n+]2C[C@@]1(O)c1ccc(F)cc1
IC50 (Salmonella typhimurium [2]): 163 µM

CCCCCCCCN1c2nccc[n+]2C[C@@]1(O)c1ccc(OC)cc1
IC50 (Salmonella typhimurium [2]): 10.5 µM

CN1c2nccc[n+]2C[C@@]1(O)c1ccc(Cl)cc1
IC50 (Pseudomonas aeruginosa [1]): 170 µM
IC50 (Salmonella typhimurium [2]): 225 µM

CCCCCCCCN1c2nccc[n+]2C[C@@]1(O)c1ccc(S(C)(=O)=O)cc1
IC50 (Pseudomonas aeruginosa [1]): 99.9 µM
IC50 (Salmonella typhimurium [2]): 60.3 µM

CCCCCCCCN1c2nccc[n+]2C[C@@]1(O)c1ccc(Cl)c(Cl)c1
IC50 (Salmonella typhimurium [2]): 7.1 µM

COc1cccc(CNc2ncc(-c3ccc(Cl)c(Cl)c3)[nH]2)c1
IC50 (Pseudomonas aeruginosa [1]): > 800 µM
IC50 (Salmonella typhimurium [2]): > 800 µM

CCCCCNc1ncc(-c2ccc(Cl)cc2)[nH]1
IC50 (Pseudomonas aeruginosa [1]): 6.3 µM
IC50 (Salmonella typhimurium [2]): > 400 µM
